Where two headings read alike, the source gives them in different places.
Tests used:
[1] = system: East Asian patients with advanced nonhematologic malignancies; experiment: Dose-limiting toxicities and MTD/RP2D determination; assay type: in vivo, human
Procedure, shortened: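 Standard 3 + 3 escalation with planned levels of 2 and 4 mg once daily and 20 and 30 mg once weekly, oral, in 28-day cycles; intermediate doses and expansion to 12 patients were permitted. DLTs were assessed in cycle 1 and covered grade ≥ 3 nonhematologic toxicity (with specified exceptions), defined hematologic events, and < 75% of planned doses given. Evaluable patients received ≥ 75% of planned doses (21 once daily, three once weekly).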

[2] = system: nonhematologic malignancies/solid tumors, endometrial cancer; settings: phase 2 study in endometrial cancer; single-agent 30 mg QW; cited from earlier work
Western patients = settings: cited from earlier work

CC(C)n1nc(-c2ccc3oc(N)nc3c2)c2c(N)ncnc21 [sapanisertib]
DLT of grade 3 stomatitis ([1]; 4 mg QD cohort): 2 n
Dose-limiting toxicities (patients experiencing DLTs) ([1]; 4 mg QD cohort, cycle 1): three
DLTs ([1]; 20 mg QW dose level): no patients experienced DLTs
DLTs ([1]; 30 mg QW dose level): no patients experienced DLTs
Maximum tolerated dose (MTD) ([1]; QD dosing, East Asian patients): 3 mg
Recommended phase 2 dose (RP2D) ([1]; QD dosing, East Asian patients): 3 mg
Recommended phase 2 dose (RP2D) ([1]; QW dosing, East Asian patients): 30 mg
Pre-defined futility threshold [2]: did not meet a pre-defined futility threshold
RP2D in Western patients (Western patients; QD, Western patient populations): 4 mg
Lowest RP2D in previous studies in Western patients (Western patients; QD): 4 mg
Lowest RP2D in previous studies in Western patients (Western patients; QW): 30 mg
